As usually defined, the GI50 is the concentration giving 50% growth inhibition. High values mean lower sensitivity of the cells, low ones greater sensitivity of the cells. The half-life is how long it takes for the measured level to halve. Read a high half-life as slow decline. The term pEC50 denotes −log10 of the EC50, conventionally taken in molar units. A low value points to a large EC50. A word on the AUC(0-inf): it is total exposure, with the tail of the curve extrapolated. Low values mean low exposure, high ones high exposure. Usually clearance stands for a measure of how efficiently the substance is removed, as volume per time. Higher therefore signals a high capacity for elimination. The pIC50 is −log10 of the IC50, conventionally taken in molar units. As usually defined, the bioavailability is the share of a dose that reaches the circulation, judged against a reference dose that is usually intravenous. A lower bioavailability goes with poor availability. The pKi is the Ki on a negative log10 scale, so that one unit is a factor of ten.

For one series, the system named is MDA-MB-468. The series is described as follows: Cytotoxicity against human MDA-MB-468 cells after 5 days by sulforhodamine B assay. The series is classed as functional. Put shortly:
(§1)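 Cancer lines were seeded at 800–6000 cells per well according to growth rate, 24 h before compound overlay. After culture, cells were fixed in situ and stained with sulforhodamine B. GI50 values were derived by curve fitting.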

A short description of series [1]: Half life in rat liver microsomes at 1 uM by LC-MS analysis. The format is ADME. The following applies: liver microsomes. On the technique in general: Liver microsomes are vesicles of endoplasmic reticulum, rich in cytochrome P450 enzymes.
Series [2] concerns the target T1, Dual specificity protein kinase TTK (Homo sapiens, UniProt P33981).
T1 sequence (P33981 whole entry): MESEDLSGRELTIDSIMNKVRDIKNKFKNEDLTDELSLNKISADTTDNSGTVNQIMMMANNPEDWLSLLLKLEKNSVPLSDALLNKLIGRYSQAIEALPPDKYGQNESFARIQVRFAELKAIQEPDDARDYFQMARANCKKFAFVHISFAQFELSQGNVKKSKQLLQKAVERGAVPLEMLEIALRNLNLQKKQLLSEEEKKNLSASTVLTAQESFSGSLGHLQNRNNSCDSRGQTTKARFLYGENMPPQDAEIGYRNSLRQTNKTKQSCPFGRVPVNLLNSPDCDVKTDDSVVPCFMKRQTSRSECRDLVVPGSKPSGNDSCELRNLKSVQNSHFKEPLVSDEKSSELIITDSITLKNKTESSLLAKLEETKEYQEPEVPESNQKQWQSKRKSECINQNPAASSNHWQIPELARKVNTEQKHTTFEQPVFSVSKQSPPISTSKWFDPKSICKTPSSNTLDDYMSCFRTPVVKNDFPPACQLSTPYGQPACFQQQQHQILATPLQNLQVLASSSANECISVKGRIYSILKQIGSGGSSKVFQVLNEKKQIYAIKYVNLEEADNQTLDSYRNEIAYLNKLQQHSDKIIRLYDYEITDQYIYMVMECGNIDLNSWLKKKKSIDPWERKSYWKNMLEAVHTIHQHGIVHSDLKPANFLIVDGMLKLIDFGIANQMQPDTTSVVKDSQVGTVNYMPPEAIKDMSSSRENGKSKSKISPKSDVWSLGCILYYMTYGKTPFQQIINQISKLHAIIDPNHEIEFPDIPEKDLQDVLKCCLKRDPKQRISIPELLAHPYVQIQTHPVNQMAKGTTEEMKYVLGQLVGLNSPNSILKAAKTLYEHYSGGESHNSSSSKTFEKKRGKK
The series is described as follows: Inhibition of TTK (unknown origin) transfected in human HCT116 cells after 4 hrs by near infrared imager analysis. The format is cell-based, HCT-116. Put shortly: (§2)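 HCT116 cells transfected with wild-type TTK were arrested with nocodazole (200 ng/mL, 17 h). They were pretreated with MG132 (15 μM, 30 min), then exposed to compound or DMSO for 4 h. Blots were probed for phospho-TTK (Thr12/Ser15), phospho-Aurora A (Thr288)/B (Thr232), TTK and GAPDH. Bands were quantified by near-infrared imaging, and EC50 was fitted.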

A short description of series [3]: AUCinfinity in athymic CD1 nude mouse at 10 mg/kg, po by LC-MS/MS analysis. The format is ADME, organism-based, Plasma. Set-up: time infinity, dose 10 mg/kg, route oral. The following applies: athymic CD1 nude, plasma.
Series [4] in a line: Clearance in Sprague-Dawley rat at 1 mg/kg, iv by LC-MS/MS analysis. The format is ADME, organism-based. Further details: dose 1 mg/kg, route intravenous. The following applies: in vivo.
For series [5], the target named is T1, Dual specificity protein kinase TTK. The series is described as follows: Inhibition of amino terminal GST-fused full length human TTK using His6-SUMO-TTK-N as substrate preincubated for 15 mins prior to ATP addition by indirect ELISA detection system.
The nature of series [6]: Cytotoxicity against human HCT116 cells after 5 days by sulforhodamine B assay. The format is functional, HCT-116. An outline of the steps:
as §1
On the technique in general: Sulforhodamine B stains cellular protein and so reports cell mass.

A short description of series [7]: AUCinfinity in Sprague-Dawley rat at 1 mg/kg, iv by LC-MS/MS analysis. The format is ADME, organism-based. Set-up: time infinity, dose 1 mg/kg, route intravenous. The following applies: plasma.
Series [8] is described as follows: Plasma protein binding in rat. The following applies: read-out: PPB (converted). The format is ADME, cell-free.
Series [9] is described as follows: Cytotoxicity against HMEC after 5 days by sulforhodamine B assay. The series is classed as cell-based. The following applies: human, HMEC cells. Put shortly:
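Cells were seeded at 800–6000 per well according to growth rate, 24 h before compound overlay. After culture they were fixed in situ and stained with sulforhodamine B. GI50 was calculated by curve fitting.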

A short description of series [10]: Oral bioavailability in dog. The series is classed as ADME, organism-based, Canis lupus familiaris. The following applies: in vivo.
In series [11] the target is T1, Dual specificity protein kinase TTK. As to the kind of experiment: Competitive inhibition of amino terminal GST-fused full length human TTK using His6-SUMO-TTK-N as substrate by Lineweaver-Burk plot analysis in presence of ATP. The following applies: read-out: Ki(app).
Series [12] concerns the target Maternal embryonic leucine zipper kinase (Homo sapiens, UniProt Q14680). As to the kind of experiment: Inhibition of human MELK by millipore radiometric assay. An outline of the steps: (§3)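 Radiometric profiling against a 278-kinase panel was done with ATP at Km. Half-maximal inhibitory concentrations were then determined for the kinases most inhibited.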
Series [13] is described as follows: Half life in mouse liver microsomes at 1 uM by LC-MS analysis. The following applies: liver microsomes. The series is classed as ADME.
Series [14] deals with Mitogen-activated protein kinase 1 (Homo sapiens, UniProt P28482). As to the kind of experiment: Inhibition of human MAPK1 by millipore radiometric assay. Put shortly: as §3
For a further series, the system named is T47D. The series is described as follows: Cytotoxicity against human T47D cells after 5 days by sulforhodamine B assay. The following applies: 120 h. The format is functional. Put shortly: as §1
Another series relates to A2780. The series is described as follows: Cytotoxicity against human A2780 cells after 5 days by sulforhodamine B assay. The series is classed as functional. The following applies: A2780, 120 h. Put shortly:
as §1

The nature of series [15]: Antitumor activity against human HCT116 cells xenografted in athymic CD1 nude mouse assessed as tumor growth inhibition at 35 mg/kg, po qd administered for 21 days measured 3 times per week during compound dosing relative to vehicle-treated control. The series is classed as functional. The following applies: HCT-116, 504 h, read-out: TGI. An outline of the steps:
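HCT116 cells (5 million) were injected subcutaneously into the right flank of 6–8 week old female athymic CD-1 nude mice. At a mean tumor volume of 80–120 mm³, mice were randomized (n = 8). Tumors were measured three times weekly, volume x²y/2, and TGI was taken against vehicle.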
A general note: Xenograft models place foreign cells or tissue in a host animal.

Another series relates to SW-620. As to the kind of experiment: Cytotoxicity against human SW620 cells after 5 days by sulforhodamine B assay. The following applies: SW-620, 120 h. The series is classed as functional. An outline of the steps: as §1
Series [16] in a line: Cytotoxicity against human OVCAR3 cells after 5 days by sulforhodamine B assay. The series is classed as functional, OVCAR-3.
Series [17] can be described thus: Half life in dog liver microsomes at 1 uM by LC-MS analysis. The format is ADME, Canis lupus familiaris.
For another series, the target named is T2, Aurora kinase A (Homo sapiens, UniProt O14965).
T2 sequence (O14965 whole entry): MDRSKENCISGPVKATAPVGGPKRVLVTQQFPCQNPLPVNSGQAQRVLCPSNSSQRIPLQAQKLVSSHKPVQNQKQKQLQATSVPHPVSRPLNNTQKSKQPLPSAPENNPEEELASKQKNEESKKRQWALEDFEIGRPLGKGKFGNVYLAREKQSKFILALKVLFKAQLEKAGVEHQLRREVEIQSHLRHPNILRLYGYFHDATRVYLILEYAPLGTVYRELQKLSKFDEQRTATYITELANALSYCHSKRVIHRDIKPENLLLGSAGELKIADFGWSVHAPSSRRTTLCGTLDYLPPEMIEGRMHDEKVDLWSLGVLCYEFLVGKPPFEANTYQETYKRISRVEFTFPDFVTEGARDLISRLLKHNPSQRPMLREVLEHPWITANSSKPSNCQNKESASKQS
As to the kind of experiment: Inhibition of AURKA (unknown origin) transfected in human HCT116 cells after 4 hrs by near infrared imager analysis. The format is cell-based, HCT-116. An outline of the steps:
as §2

pEC50, pIC50, pKi: −log10 of the molar value. Where only a bound is given, the exact number is not on record here.

Sequence of Maternal embryonic leucine zipper kinase (Q14680 whole entry): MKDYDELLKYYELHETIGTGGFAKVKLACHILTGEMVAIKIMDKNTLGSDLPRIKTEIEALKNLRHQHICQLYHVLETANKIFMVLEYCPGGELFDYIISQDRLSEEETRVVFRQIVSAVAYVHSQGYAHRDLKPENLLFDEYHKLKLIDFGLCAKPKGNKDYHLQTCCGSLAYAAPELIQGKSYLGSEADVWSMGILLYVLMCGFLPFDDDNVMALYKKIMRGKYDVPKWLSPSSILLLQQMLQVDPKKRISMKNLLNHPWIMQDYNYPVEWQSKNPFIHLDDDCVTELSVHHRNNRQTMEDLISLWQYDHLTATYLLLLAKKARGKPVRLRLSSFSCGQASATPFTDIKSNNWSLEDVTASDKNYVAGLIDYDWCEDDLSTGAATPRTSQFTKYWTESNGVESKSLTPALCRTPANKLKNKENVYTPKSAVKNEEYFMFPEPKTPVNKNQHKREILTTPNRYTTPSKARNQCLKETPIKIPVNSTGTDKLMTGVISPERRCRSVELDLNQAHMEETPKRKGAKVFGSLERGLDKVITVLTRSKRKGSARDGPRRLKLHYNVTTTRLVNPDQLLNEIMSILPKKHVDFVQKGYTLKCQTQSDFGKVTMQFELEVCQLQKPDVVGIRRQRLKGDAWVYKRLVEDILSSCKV
Sequence of Mitogen-activated protein kinase 1 (P28482 whole entry): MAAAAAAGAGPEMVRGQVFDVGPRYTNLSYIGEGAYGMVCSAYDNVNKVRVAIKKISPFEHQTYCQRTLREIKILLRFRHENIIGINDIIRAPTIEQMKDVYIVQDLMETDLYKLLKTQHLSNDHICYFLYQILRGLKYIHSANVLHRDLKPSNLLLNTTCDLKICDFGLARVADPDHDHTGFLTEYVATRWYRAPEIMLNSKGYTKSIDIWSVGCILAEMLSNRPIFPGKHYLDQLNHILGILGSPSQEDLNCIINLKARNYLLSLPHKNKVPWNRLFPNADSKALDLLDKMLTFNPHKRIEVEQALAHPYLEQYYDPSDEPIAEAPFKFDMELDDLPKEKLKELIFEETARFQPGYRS

As for `O=C(N[C@@H](c1ccccn1)C1CC1)c1ccc2[nH]nc(-c3ccc(N4[C@H]5CC[C@H]4CC(O)C5)cc3)c2c1` (stereo in doubt; 75), the GI50 in the series on MDA-MB-468 amounted to 36 nM; in [6], 17 nM; in the series with T47D it was 20 nM; with A2780, 20 nM; in the series on SW-620, 30 nM; in [16], 80 nM. For the same compound, the half-life at 1 µM in series [1], in series [13] and in series [17] was over 1 h throughout. Also, the pEC50 in series [2] was 7.85; at Aurora kinase A, under 5.22. Also, the figures for the AUC(0-inf) in [3] and in series [7] were 3000 ng·h/mL and 250 ng·h/mL, respectively. Further, the clearance in series [4] amounted to 66 mL/min/kg. For the same compound, the negative logarithm of the IC50 (pIC50) is 8.51 in series [5], 6.80 in series [12] and 6.49 in series [14]. For the same compound, in series [8], the fraction unbound was 0.069. The 50% growth inhibitory concentration (GI50) at 120 h in series [9] is over 30000 nM. Further, in series [10], the bioavailability was 43%. Besides, in [11], the pKi is 9.15. In addition, the inhibition in vivo at 35 mg/kg in [15] stood at 77%.

The record behind these values is ChEMBL document CHEMBL3421533, “The Discovery of Orally Bioavailable Tyrosine Threonine Kinase (TTK) Inhibitors: 3-(4-(heterocyclyl)phenyl)-1H-indazole-5-carboxamides as Anticancer Agents” (J Med Chem, 2015).
